According to ChEMBL document CHEMBL3734675, “Synthesis, antimycobacterial and antibacterial activity of fluoroquinolone derivatives containing an 3-alkoxyimino-4-(cyclopropylanimo)methylpyrrolidine moiety” (2015):
Converted amounts (≈) assume the structure as drawn.

Experiments:
Type in all cases: functional
[1] = test system: Enterococcus faecalis; test: Antibacterial activity against Enterococcus faecalis 14-1 after 18 to 24 hrs by two-fold serial dilution method
Outline: (§1)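 Twofold serial dilution in agar media against Gram-positive and Gram-negative strains. Plates incubated at 35 °C for 18–24 h. MIC read as the lowest compound concentration giving complete inhibition of bacterial growth.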

[2] = test system: Staphylococcus epidermidis; test: Antibacterial activity against methicillin-resistant Staphylococcus epidermidis 14-37 after 18 to 24 hrs by two-fold serial dilution method
Outline: (§2)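 Agar media, standard twofold serial dilution. MIC is the lowest concentration giving complete inhibition of bacterial growth after incubation at 35 °C for 18–24 h. Ciprofloxacin and levofloxacin were run as comparators.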

[3] = test system: Pseudomonas aeruginosa; test: Antibacterial activity against Pseudomonas aeruginosa 14-16 after 18 to 24 hrs by two-fold serial dilution method; outline: as §1
[4] = test system: Staphylococcus aureus; test: Antibacterial activity against methicillin-resistant Staphylococcus aureus 14-5 after 18 to 24 hrs by two-fold serial dilution method; outline: as §2
[5] = test system: Klebsiella pneumoniae; test: Antibacterial activity against extended-spectrum beta-lactamase producing Klebsiella pneumoniae 14-17 after 18 to 24 hrs by two-fold serial dilution method; outline: as §1
[6] = test system: Klebsiella pneumoniae; test: Antibacterial activity against Klebsiella pneumoniae 14-2 after 18 to 24 hrs by two-fold serial dilution method; outline: as §1
[7] = test system: Enterococcus faecium; test: Antibacterial activity against Enterococcus faecium 14-6 after 18 to 24 hrs by two-fold serial dilution method; outline: as §1
[8] = test system: Klebsiella pneumoniae; test: Antibacterial activity against Klebsiella pneumoniae 14-4 after 18 to 24 hrs by two-fold serial dilution method; outline: as §1
[9] = test system: Escherichia coli; test: Antibacterial activity against Escherichia coli 14-1 after 18 to 24 hrs by two-fold serial dilution method; outline: as §1
[10] = test system: Streptococcus pneumoniae; test: Antibacterial activity against methicillin-resistant Streptococcus pneumoniae ATCC 19615 after 18 to 24 hrs by two-fold serial dilution method; outline: as §2
[11] = test system: Escherichia coli; test: Antibacterial activity against Escherichia coli 14-2 after 18 to 24 hrs by two-fold serial dilution method; outline: as §1
[12] = test system: Pseudomonas aeruginosa; test: Antibacterial activity against Pseudomonas aeruginosa 14-15 after 18 to 24 hrs by two-fold serial dilution method; outline: as §1
[13] = test system: Staphylococcus aureus; test: Antibacterial activity against methicillin-sensitive Staphylococcus aureus 14-1 after 18 to 24 hrs by two-fold serial dilution method; outline: as §1
[14] = test system: Staphylococcus epidermidis; test: Antibacterial activity against methicillin-resistant Staphylococcus epidermidis 14-22 after 18 to 24 hrs by two-fold serial dilution method; outline: as §2
[15] = test system: Pseudomonas aeruginosa; test: Antibacterial activity against Pseudomonas aeruginosa ATCC 27853 after 18 to 24 hrs by two-fold serial dilution method; outline: as §1
[16] = test system: Staphylococcus aureus; test: Antibacterial activity against methicillin-resistant Staphylococcus aureus 14-4 after 18 to 24 hrs by two-fold serial dilution method; outline: as §2
[17] = test system: Klebsiella pneumoniae; test: Antibacterial activity against Klebsiella pneumoniae 14-3 after 18 to 24 hrs by two-fold serial dilution method; outline: as §1
[18] = test system: Klebsiella pneumoniae; test: Antibacterial activity against extended-spectrum beta-lactamase producing Klebsiella pneumoniae 14-19 after 18 to 24 hrs by two-fold serial dilution method; outline: as §1
[19] = test system: Escherichia coli; test: Antibacterial activity against Escherichia coli ATCC 25922 after 18 to 24 hrs by two-fold serial dilution method; outline: as §1
[20] = test system: Staphylococcus aureus; test: Antibacterial activity against methicillin-sensitive Staphylococcus aureus 14-3 after 18 to 24 hrs by two-fold serial dilution method; outline: as §1
[21] = test system: Staphylococcus epidermidis; test: Antibacterial activity against methicillin-sensitive Staphylococcus epidermidis 14-2 after 18 to 24 hrs by two-fold serial dilution method; outline: as §1
[22] = test system: Staphylococcus epidermidis; test: Antibacterial activity against methicillin-resistant Staphylococcus epidermidis 14-21 after 18 to 24 hrs by two-fold serial dilution method; outline: as §2
[23] = test system: Enterococcus faecium; test: Antibacterial activity against Enterococcus faecium 14-2 after 18 to 24 hrs by two-fold serial dilution method; outline: as §1
[24] = test system: Pseudomonas aeruginosa; test: Antibacterial activity against Pseudomonas aeruginosa 14-14 after 18 to 24 hrs by two-fold serial dilution method; outline: as §1
[25] = test system: Staphylococcus aureus; test: Antibacterial activity against Staphylococcus aureus CMCC 26003 after 18 to 24 hrs by two-fold serial dilution method; outline: as §1
[26] = test system: Enterococcus faecium; test: Antibacterial activity against Enterococcus faecium 14-5 after 18 to 24 hrs by two-fold serial dilution method; outline: as §1
[27] = test system: Pseudomonas aeruginosa; test: Antibacterial activity against Pseudomonas aeruginosa 14-9 after 18 to 24 hrs by two-fold serial dilution method; outline: as §1
[28] = test system: Staphylococcus epidermidis; test: Antibacterial activity against methicillin-resistant Staphylococcus epidermidis 14-39 after 18 to 24 hrs by two-fold serial dilution method; outline: as §2
[29] = test system: Klebsiella pneumoniae; test: Antibacterial activity against Klebsiella pneumoniae 14-1 after 18 to 24 hrs by two-fold serial dilution method; outline: as §1
[30] = test system: Escherichia coli; test: Antibacterial activity against extended-spectrum beta-lactamase producing Escherichia coli 14-1 after 18 to 24 hrs by two-fold serial dilution method; outline: as §1
[31] = test system: Enterococcus faecalis; test: Antibacterial activity against Enterococcus faecalis 14-2 after 18 to 24 hrs by two-fold serial dilution method; outline: as §1
[32] = test system: Staphylococcus aureus; test: Antibacterial activity against methicillin-sensitive Staphylococcus aureus 14-4 after 18 to 24 hrs by two-fold serial dilution method; outline: as §1
[33] = test system: Escherichia coli; test: Antibacterial activity against extended-spectrum beta-lactamase producing Escherichia coli 14-2 after 18 to 24 hrs by two-fold serial dilution method; outline: as §1
[34] = test system: Klebsiella pneumoniae; test: Antibacterial activity against extended-spectrum beta-lactamase producing Klebsiella pneumoniae 14-18 after 18 to 24 hrs by two-fold serial dilution method; outline: as §1
[35] = test system: Mycobacterium tuberculosis; test: Antimycobacterial activity against Mycobacterium tuberculosis H37Rv ATCC 27294 incubated for 7 days by microplate Alamar Blue assay; details: H37Rv ATCC 27294, 168 h
Outline: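 Fluorescence read-out. MIC is the lowest concentration that reduces fluorescence by at least 90% relative to the mean of replicate bacterium-only controls. Isoniazid and rifampicin were included as reference drugs.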

Row | SMILES | MIC [1] [µg/mL] | MIC [2] [µg/mL] | MIC [3] [µg/mL] | MIC [4] [µg/mL] | MIC [5] [µg/mL] | MIC [6] [µg/mL] | MIC [7] [µg/mL] | MIC [8] [µg/mL] | MIC [9] [µg/mL] | MIC [10] [µg/mL] | MIC [11] [µg/mL] | MIC [12] [µg/mL] | MIC [13] [µg/mL] | MIC [14] [µg/mL] | MIC [15] [µg/mL] | MIC [17] [µg/mL] | MIC [18] [µg/mL] | MIC [19] [µg/mL] | MIC [20] [µg/mL] | MIC90 [35] [µg/mL] | further results
1 | CO/N=C1/CN(c2c(F)cc3c(=O)c(C(=O)O)cn4c3c2OC[C@@H]4CF)CC1(C)CNC1CC1 (stereo not given in full) | 16 (≈ 33.6 µM) | 16 (≈ 33.6 µM) | 64 (≈ 134 µM) | 4 (≈ 8.39 µM) | 32 (≈ 67.2 µM) | > 128 | 16 (≈ 33.6 µM) | 128 (≈ 269 µM) | > 128 | 0.25 (≈ 0.525 µM) | > 128 | 128 (≈ 269 µM) | 4 (≈ 8.39 µM) | 4 (≈ 8.39 µM) | 32 (≈ 67.2 µM) | 128 (≈ 269 µM) | > 128 | 2 (≈ 4.2 µM) | 0.03 (≈ 0.063 µM) | – | MIC [16]: 8 µg/mL (≈ 16.8 µM); MIC [21]: 16 µg/mL (≈ 33.6 µM); MIC [22]: 16 µg/mL (≈ 33.6 µM); MIC [23]: 8 µg/mL (≈ 16.8 µM); MIC [24]: 128 µg/mL (≈ 269 µM); MIC [25]: < 0.008 µg/mL; MIC [26]: 4 µg/mL (≈ 8.39 µM); MIC [27]: 32 µg/mL (≈ 67.2 µM); MIC [28]: 2 µg/mL (≈ 4.2 µM); MIC [29]: > 128 µg/mL; MIC [30]: 8 µg/mL (≈ 16.8 µM); MIC [31]: 0.5 µg/mL (≈ 1.05 µM); MIC [32]: 0.03 µg/mL (≈ 0.063 µM); MIC [33]: > 128 µg/mL; MIC [34]: 32 µg/mL (≈ 67.2 µM)
2 | CO/N=C1/CN(c2c(F)cc3c(=O)c(C(=O)O)cn(C4CC4)c3c2OC)CC1CNC1CC1 (stereo not given) | > 128 | > 128 | 128 (≈ 279 µM) | > 128 | > 128 | > 128 | > 128 | > 128 | > 128 | 64 (≈ 140 µM) | > 128 | 128 (≈ 279 µM) | > 128 | > 128 | 128 (≈ 279 µM) | > 128 | > 128 | 32 (≈ 69.8 µM) | > 128 | > 32 | MIC [21]: > 128 µg/mL; MIC [22]: > 128 µg/mL; MIC [23]: > 128 µg/mL; MIC [24]: 128 µg/mL (≈ 279 µM); MIC [25]: 8 µg/mL (≈ 17.4 µM); MIC [26]: > 128 µg/mL; MIC [27]: 128 µg/mL (≈ 279 µM); MIC [28]: > 128 µg/mL; MIC [29]: > 128 µg/mL; MIC [30]: 128 µg/mL (≈ 279 µM); MIC [31]: 64 µg/mL (≈ 140 µM); MIC [32]: > 128 µg/mL; MIC [33]: > 128 µg/mL; MIC [34]: > 128 µg/mL
3 | CO/N=C1/CN(c2nc3c(cc2F)c(=O)c(C(=O)O)cn3C2CC2)CC1CNC1CC1 (stereo not given) | 64 (≈ 149 µM) | 32 (≈ 74.5 µM) | 32 (≈ 74.5 µM) | 8 (≈ 18.6 µM) | 16 (≈ 37.3 µM) | 128 (≈ 298 µM) | 32 (≈ 74.5 µM) | > 128 | > 128 | 4 (≈ 9.31 µM) | > 128 | 32 (≈ 74.5 µM) | 8 (≈ 18.6 µM) | 16 (≈ 37.3 µM) | 16 (≈ 37.3 µM) | 128 (≈ 298 µM) | 32 (≈ 74.5 µM) | 0.5 (≈ 1.16 µM) | 4 (≈ 9.31 µM) | 0.44 (≈ 1.02 µM) | MIC [16]: > 128 µg/mL; MIC [21]: > 128 µg/mL; MIC [22]: 16 µg/mL (≈ 37.3 µM); MIC [23]: 32 µg/mL (≈ 74.5 µM); MIC [24]: 32 µg/mL (≈ 74.5 µM); MIC [25]: < 0.008 µg/mL; MIC [26]: 16 µg/mL (≈ 37.3 µM); MIC [27]: 8 µg/mL (≈ 18.6 µM); MIC [28]: 16 µg/mL (≈ 37.3 µM); MIC [29]: 128 µg/mL (≈ 298 µM); MIC [30]: 16 µg/mL (≈ 37.3 µM); MIC [31]: 0.5 µg/mL (≈ 1.16 µM); MIC [32]: 8 µg/mL (≈ 18.6 µM); MIC [33]: > 128 µg/mL; MIC [34]: 16 µg/mL (≈ 37.3 µM)
4 | NNC(=O)c1ccncc1 [ISONIAZID] | – | – | – | – | – | – | – | – | – | – | – | – | – | – | – | – | – | – | – | 0.05 (≈ 0.365 µM) | –
5 | CO[C@H]1/C=C/O[C@@]2(C)Oc3c(C)c(O)c4c(O)c(c(/C=N/N5CCN(C)CC5)c(O)c4c3C2=O)NC(=O)/C(C)=C\C=C\[C@H](C)[C@H](O)[C@@H](C)[C@@H](O)[C@@H](C)[C@H](OC(C)=O)[C@@H]1C [RIFAMPIN] | – | – | – | – | – | – | – | – | – | – | – | – | – | – | – | – | – | – | – | 0.05 (≈ 0.0608 µM) | –
